Measurements: ChEMBL document CHEMBL4196195, “( R)- N-(1-Methyl-2-hydroxyethyl)-13-( S)-methyl-arachidonamide (AMG315): A Novel Chiral Potent Endocannabinoid Ligand with Stability to Metabolizing Enzymes” (J Med Chem, 2018)
pEC50, pKi: −log10 of the molar value. Calls of active or inactive are those of the source.

Tests used:
[1] = target: T1, MGL (monoglyceride lipase) (Homo sapiens, UniProt Q99685); assay: Stability assessed as human MGL-mediated compound hydrolysis by HPLC analysis; assay type: ADME; conditions: read-out: Stability
T1 sequence (Q99685 whole entry): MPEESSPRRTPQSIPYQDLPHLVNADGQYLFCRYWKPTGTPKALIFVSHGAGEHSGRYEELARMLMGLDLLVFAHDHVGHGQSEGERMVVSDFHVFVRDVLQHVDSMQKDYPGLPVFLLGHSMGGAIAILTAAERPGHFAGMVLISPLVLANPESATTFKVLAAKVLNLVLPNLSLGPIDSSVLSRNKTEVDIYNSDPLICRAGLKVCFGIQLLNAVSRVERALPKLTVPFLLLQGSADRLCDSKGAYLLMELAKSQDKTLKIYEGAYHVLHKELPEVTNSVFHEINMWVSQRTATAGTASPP
How it was run: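 Human MGL or ABHD6 expressed in E. coli BL21(DE3); cell lysate in 150 mM NaCl, 50 mM Tris, 1% Triton X-100, pH 8.0. Lysate (0.5 µg total protein) incubated at 37 °C with compound or 2-AG reference for 30 min. Samples at 0–30 min quenched in acetonitrile. Analysed by C18 reversed-phase HPLC with UV at 204 nm against external standards.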

Cannabinoid receptor 1 [2] = target: T2, Cannabinoid receptor 1 (Rattus norvegicus, UniProt P20272); assay: Displacement of [3H]CP-55,940 from CB1 receptor in rat brain membranes in presence of FAAH inhibitor PMSF by radioligand binding assay; assay type: cell membranes, Membrane
Cannabinoid receptor 2 = Cannabinoid receptor 2 (Mus musculus, UniProt P47936); assay: Displacement of [3H]CP-55,940 from mouse CB2 receptor expressed in HEK293 cell membranes in absence of FAAH inhibitor PMSF by radioligand binding assay
How it was run: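 Membranes from HEK293 cells expressing human or mouse CB2 (preparations lacking FAAH activity), competing against [3H]CP-55,940. IC50 by nonlinear regression, converted to Ki. Three independent experiments run in triplicate; Ki is the mean of the three.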

Mus musculus [3] = assay: Antiallodynic activity in CD1 mouse model of CFA-induced inflammatory pain assessed as increase in CFA-reduced mechanical paw withdrawal threshold at 5 mg/kg, ip measured at 60 mins post injection; assay type: functional, organism-based
How it was run: (§1)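 Adult male mice (39 ± 10 g), wild-type CD1 or CB1 KO on CD1 background, single housed. CFA:saline 1:1 (20 μL) injected intraplantar into right hind paw; 48 h allowed before dosing. Drug given ip in 5 mL/kg, vehicle group included. Electronic von Frey (90 g probe) after ≥30 min habituation, read in duplicate per paw, at baseline, 48 h post-CFA and 10, 30, 60, 120 min post-dose. Two-way mixed ANOVA with Bonferroni post hoc tests.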

Cannabinoid receptor 1 [4] = target: T2, Cannabinoid receptor 1; assay: Agonist activity at rat CB1 receptor expressed in HEK293 cells assessed as inhibition of forskolin-induced cAMP accumulation incubated for 30 mins; assay type: functional, cell-based; conditions: read-out: EC50
How it was run: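 HEK293 cells stably expressing rCB1, harvested with nonenzymatic dissociation reagent, washed in HBSS, 1000–1500 cells/well. Test compound at various concentrations with forskolin (2 μM final) in stimulation buffer, 30 min at room temperature. cAMP read by TR-FRET (Eu-cAMP tracer plus ULight anti-cAMP, 60 min room temperature). Forskolin-stimulated cAMP set to 100%. EC50 from nonlinear regression; two independent experiments in triplicate.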

Mus musculus [5] = assay: Antiallodynic activity in CD1 mouse model of CFA-induced inflammatory pain assessed as increase in CFA-reduced mechanical paw withdrawal threshold at 5 mg/kg, ip measured at 10 mins post injection; assay type: functional, organism-based; how it was run: as §1

T2 sequence (P20272 whole entry): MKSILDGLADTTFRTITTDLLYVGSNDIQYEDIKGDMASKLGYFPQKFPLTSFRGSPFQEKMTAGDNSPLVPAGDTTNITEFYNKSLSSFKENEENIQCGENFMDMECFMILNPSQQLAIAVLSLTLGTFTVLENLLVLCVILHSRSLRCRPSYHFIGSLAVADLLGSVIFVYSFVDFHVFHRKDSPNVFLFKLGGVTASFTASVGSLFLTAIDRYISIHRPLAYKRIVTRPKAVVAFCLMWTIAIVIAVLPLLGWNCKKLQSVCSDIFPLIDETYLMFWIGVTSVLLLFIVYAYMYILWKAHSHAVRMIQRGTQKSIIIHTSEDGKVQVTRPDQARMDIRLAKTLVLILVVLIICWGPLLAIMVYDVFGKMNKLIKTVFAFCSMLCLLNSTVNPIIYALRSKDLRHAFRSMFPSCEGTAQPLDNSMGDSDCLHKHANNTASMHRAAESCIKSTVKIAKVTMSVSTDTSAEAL
Cannabinoid receptor 2, sequence (P47936 whole entry): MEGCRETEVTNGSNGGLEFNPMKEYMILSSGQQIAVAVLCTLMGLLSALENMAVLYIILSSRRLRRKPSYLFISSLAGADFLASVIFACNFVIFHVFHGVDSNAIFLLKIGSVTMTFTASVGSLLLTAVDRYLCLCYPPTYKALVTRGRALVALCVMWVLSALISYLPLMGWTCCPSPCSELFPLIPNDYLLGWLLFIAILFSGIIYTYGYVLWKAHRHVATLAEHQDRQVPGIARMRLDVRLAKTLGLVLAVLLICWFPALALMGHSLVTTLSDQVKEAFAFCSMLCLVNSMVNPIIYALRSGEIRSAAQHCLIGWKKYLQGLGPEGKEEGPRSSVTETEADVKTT

SMILES: CCCCC/C=C\[C@H](C)/C=C\C/C=C\C/C=C\CCCC(=O)N[C@H](C)CO
- half-life [1]: 30 min
- pKi (Cannabinoid receptor 1 [2]): 8.05
- pKi (Cannabinoid receptor 2): 6.19
- Activity (Mus musculus [3]): Active
- pEC50 (Cannabinoid receptor 1 [4]): 9.22
- Activity (Mus musculus [5]): Active
